BindingDB's records for doi:10.1021/jm970730q (Tulane University School of Medicine, 1998)
Positions of bridges follow the written chain, without caps; N, C: chain ends. Non-standard residues stand in square brackets, D forms with d. Residues, ends and D or L forms follow the SMILES beside them. Dip = N[C@H](C(=O)O)C(c1ccccc1)c1ccccc1; 2Nal = N[C@@H](Cc1ccc2ccccc2c1)C(=O)O; 3Pal = N[C@@H](Cc1cccnc1)C(=O)O

How the values were obtained:
[1] = target: Somatostatin receptor type 4 (Homo sapiens, UniProt P31391); experiment: Binding affinity towards cloned human somatostatin 4 (hsst) receptor
Sequence of Somatostatin receptor type 4 (P31391 whole entry): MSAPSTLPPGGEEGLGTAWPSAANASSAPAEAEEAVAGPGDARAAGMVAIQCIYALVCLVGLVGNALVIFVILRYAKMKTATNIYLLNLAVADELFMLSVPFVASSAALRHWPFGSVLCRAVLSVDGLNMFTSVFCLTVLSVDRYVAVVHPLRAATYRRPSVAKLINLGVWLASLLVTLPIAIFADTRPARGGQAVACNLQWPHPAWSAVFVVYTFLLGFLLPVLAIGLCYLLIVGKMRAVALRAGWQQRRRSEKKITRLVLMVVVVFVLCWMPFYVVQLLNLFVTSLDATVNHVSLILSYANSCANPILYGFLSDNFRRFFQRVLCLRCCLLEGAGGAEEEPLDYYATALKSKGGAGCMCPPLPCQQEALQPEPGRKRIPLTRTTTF

[2] = target: Somatostatin receptor type 1 (Homo sapiens, UniProt P30872); experiment: Binding affinity towards cloned human somatostatin 1 (hsst) receptor
Sequence of Somatostatin receptor type 1 (P30872 whole entry): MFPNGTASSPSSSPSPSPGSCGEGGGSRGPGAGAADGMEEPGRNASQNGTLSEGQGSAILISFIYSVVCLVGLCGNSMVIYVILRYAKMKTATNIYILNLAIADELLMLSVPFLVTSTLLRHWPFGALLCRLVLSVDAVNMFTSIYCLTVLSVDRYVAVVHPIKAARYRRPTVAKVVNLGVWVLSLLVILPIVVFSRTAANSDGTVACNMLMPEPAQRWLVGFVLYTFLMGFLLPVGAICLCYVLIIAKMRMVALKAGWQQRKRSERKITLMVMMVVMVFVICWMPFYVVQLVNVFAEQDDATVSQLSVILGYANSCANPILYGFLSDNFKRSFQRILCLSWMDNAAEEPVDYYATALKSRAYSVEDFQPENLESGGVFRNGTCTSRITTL
In short: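 Membranes from CHO-K1 cells stably transfected with the human receptor subtype (calcium phosphate transfection, G418 selection), homogenised and washed in Tris-HCl. Separated by filtration on PEI-soaked GF/C filters; nonspecific binding with 1.0 µM SRIF.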

IC50 [1] | IC50 [2] | Compound
1 µM | – | CC(C)[C@@H]1NC(=O)[C@H](CCCCN)NC(=O)[C@@H](Cc2c[nH]c3ccccc23)NC(=O)[C@H](Cc2c[nH]cn2)NC(=O)[C@H](NC(=O)[C@@H](N)C(c2ccccc2)c2ccccc2)CSSC[C@@H](C(=O)N[C@@H](Cc2ccc3ccccc3c2)C(N)=O)NC1=O [H-Dip-cyclo[DCys-His-DTrp-Lys-Val-Cys]-Nal-NH2] (H-[Dip][dC]H[dW]KVC[2Nal]-NH2; disulfide 2-7)
– | 1 µM | CC(C)[C@@H]1NC(=O)[C@H](CCCCN)NC(=O)[C@@H](Cc2c[nH]c3ccccc23)NC(=O)[C@H](Cc2c[nH]cn2)NC(=O)[C@H](NC(=O)[C@@H](N)C(c2ccccc2)c2ccccc2)CSSC[C@@H](C(=O)N[C@H](C(N)=O)C(c2ccccc2)c2ccccc2)NC1=O [H-Dip-cyclo[DCys-His-DTrp-Lys-Val-Cys]-Dip-NH2] (H-[Dip][dC]H[dW]KVC[Dip]-NH2; disulfide 2-7)
1 µM | 1 µM | CC(C)[C@@H]1NC(=O)[C@H](CCCCN)NC(=O)[C@@H](Cc2c[nH]c3ccccc23)NC(=O)[C@H](Cc2cccnc2)NC(=O)[C@H](NC(=O)[C@@H](N)C(c2ccccc2)c2ccccc2)CSSC[C@@H](C(=O)N[C@H](C(N)=O)C(c2ccccc2)c2ccccc2)NC1=O [H-Dip-cyclo[DCys-Pal-DTrp-Lys-Val-Cys]-Dip-NH2] (H-[Dip][dC][3Pal][dW]KVC[Dip]-NH2; disulfide 2-7)
